# Measurements reported in ChEMBL document CHEMBL4052602, “Sesquiterpenoids with Various Carbocyclic Skeletons from the Flowers of Chrysanthemum indicum” (J Nat Prod, 2017).
# Calls of active or inactive are those of the source. The rule behind the calls is not given here.
# Key:
# Vero [1] = assay: Cytotoxicity against African green monkey Vero cells assessed as decrease in cell viability at 90 uM after 2 days by MTT assay; assay type: cell-based; details: chlorocebus sabaeus, 48 h
# Vero [2] = assay: Cytotoxicity against African green monkey Vero cells assessed as decrease in cell viability at 20 to 80 uM after 2 days by MTT assay; assay type: cell-based; details: chlorocebus sabaeus, 48 h
# [3] = tested on: Porcine epidemic diarrhea virus; assay: Antiviral activity against Porcine epidemic diarrhea virus infected in African green monkey Vero cells assessed as inhibition of virus-induced cytopathic effect at 20 uM after 3 days; assay type: functional
# Outline: (§1)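 Vero cells were inoculated with PEDV for 2 h, then treated with compound and incubated 3 days, with CPE inhibition as read-out. Screening was at 40 or 50 μM for non-cytotoxic compounds and at 20 μM for cytotoxic ones; the dose-response covered 20–90 μM. Azauridin was the positive control; mean ± SD, n = 3, versus virus-injected control.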
# Vero [4] = assay: Cytotoxicity against African green monkey Vero cells assessed as decrease in cell viability at 80 uM after 2 days by MTT assay; assay type: cell-based; details: chlorocebus sabaeus, 48 h
# [5] = tested on: Porcine epidemic diarrhea virus; assay: Antiviral activity against Porcine epidemic diarrhea virus infected in African green monkey Vero cells assessed as inhibition of virus-induced cytopathic effect at 40 uM after 3 days; assay type: functional; outline: as §1
# Vero [6] = assay: Cytotoxicity against African green monkey Vero cells assessed as decrease in cell viability at 70 uM after 2 days by MTT assay; assay type: cell-based; details: chlorocebus sabaeus, 48 h
# Vero [7] = assay: Cytotoxicity against African green monkey Vero cells assessed as decrease in cell viability at 20 to 70 uM after 2 days by MTT assay; assay type: cell-based; details: chlorocebus sabaeus, 48 h
# [8] = tested on: Porcine epidemic diarrhea virus; assay: Antiviral activity against Porcine epidemic diarrhea virus infected in African green monkey Vero cells assessed as inhibition of virus-induced cytopathic effect at 20 to 90 uM after 3 days; assay type: functional; outline: as §1
# [9] = tested on: Porcine epidemic diarrhea virus; assay: Antiviral activity against Porcine epidemic diarrhea virus infected in African green monkey Vero cells assessed as inhibition of virus-induced cytopathic effect after 3 days; assay type: functional; outline: as §1
# [10] = tested on: Porcine epidemic diarrhea virus; assay: Antiviral activity against Porcine epidemic diarrhea virus infected in African green monkey Vero cells assessed as decrease in spike protein expression levels at 45 uM after 24 hrs by Western blot analysis; assay type: functional
# Outline: (§2)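 PEDV-infected Vero cells were incubated with or without compound for 24 h; single-compound tests were at 40 or 45 μM, and a dose series at 80, 40, 20 and 10 μM. Cells were lysed and blotted with nucleocapsid and spike antibodies. Azauridin was the positive control; mean ± SD, n = 3, versus virus-injected control.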
# [11] = tested on: Porcine epidemic diarrhea virus; assay: Antiviral activity against Porcine epidemic diarrhea virus infected in African green monkey Vero cells assessed as decrease in nucleocapsid expression levels at 45 uM after 24 hrs by Western blot analysis; assay type: functional
# Outline: (§3)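 Vero cells inoculated with PEDV, then incubated with or without compound (40 or 45 μM, or 10, 20, 40, 80 μM) for 24 h. Cells lysed and probed by Western blot with anti-nucleocapsid and anti-spike antibodies. Azauridin was the positive control. Values are relative to virus-infected control, mean ± SD (n = 3).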
# [12] = tested on: Porcine epidemic diarrhea virus; assay: Antiviral activity against Porcine epidemic diarrhea virus infected in African green monkey Vero cells assessed as decrease in spike protein synthesis levels after 24 hrs by DAPI staining-based fluorescence microscopy; assay type: functional
# Outline: (§4)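 Virus-injected Vero cells were incubated 24 h with compound at 80, 40 or 20 μM, or with azauridin (20 μM) as positive control. Cells were then fixed, permeabilized and stained with monoclonal antibody against spike (or nucleocapsid) protein for immunofluorescence, alongside noninjected cells.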
# [13] = tested on: Porcine epidemic diarrhea virus; assay: Antiviral activity against Porcine epidemic diarrhea virus infected in African green monkey Vero cells assessed as decrease in nucleocapsid expression levels after 24 hrs by Western blot analysis; assay type: functional; outline: as §3
# [14] = tested on: Porcine epidemic diarrhea virus; assay: Antiviral activity against Porcine epidemic diarrhea virus infected in African green monkey Vero cells assessed as decrease in nucleocapsid synthesis at 20 to 80 uM after 24 hrs by DAPI staining-based fluorescence microscopy; assay type: functional
# Outline: (§5)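 PEDV-infected Vero cells co-incubated with compound at 20, 40 or 80 μM for 24 h, with azauridin 20 μM as positive control. Cells fixed, permeabilized and stained with monoclonal antibody to nucleocapsid or spike. Antigen-expressing cells were scored by immunofluorescence and compared with uninfected and virus-infected controls.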
# [15] = tested on: Porcine epidemic diarrhea virus; assay: Antiviral activity against Porcine epidemic diarrhea virus infected in African green monkey Vero cells assessed as inhibition of virus-induced cytopathic effect at 20 to 80 uM after 3 days; assay type: functional
# [16] = tested on: Porcine epidemic diarrhea virus; assay: Antiviral activity against Porcine epidemic diarrhea virus infected in African green monkey Vero cells assessed as decrease in spike protein expression levels after 24 hrs by Western blot analysis; assay type: functional; outline: as §2
# [17] = tested on: Porcine epidemic diarrhea virus; assay: Antiviral activity against Porcine epidemic diarrhea virus infected in African green monkey Vero cells assessed as decrease in spike expression levels at 40 uM after 24 hrs by Western blot analysis; assay type: functional; outline: as §2
# [18] = tested on: Porcine epidemic diarrhea virus; assay: Antiviral activity against Porcine epidemic diarrhea virus infected in African green monkey Vero cells assessed as decrease in spike protein synthesis at 20 to 80 uM after 24 hrs by DAPI staining-based fluorescence microscopy; assay type: functional; outline: as §4
# [19] = tested on: Porcine epidemic diarrhea virus; assay: Antiviral activity against Porcine epidemic diarrhea virus infected in African green monkey Vero cells assessed as decrease in nucleocapsid synthesis after 24 hrs by DAPI staining-based fluorescence microscopy; assay type: functional; outline: as §5
# [20] = tested on: Porcine epidemic diarrhea virus; assay: Antiviral activity against Porcine epidemic diarrhea virus infected in African green monkey Vero cells assessed as decrease in spike protein expression levels at 10 to 80 uM after 24 hrs by Western blot analysis; assay type: functional; outline: as §2
# [21] = tested on: Porcine epidemic diarrhea virus; assay: Antiviral activity against Porcine epidemic diarrhea virus infected in African green monkey Vero cells assessed as decrease in nucleocapsid expression levels at 10 to 80 uM after 24 hrs by Western blot analysis; assay type: functional; outline: as §3
# [22] = tested on: Porcine epidemic diarrhea virus; assay: Antiviral activity against Porcine epidemic diarrhea virus infected in African green monkey Vero cells assessed as decrease in nucleocapsid expression levels at 40 uM after 24 hrs by Western blot analysis; assay type: functional; outline: as §3
smiles,measurement,setting,value
C=C1CC[C@@H]2[C@H]([C@H]3[C@H]1CC[C@]3(C)O)C2(C)C [SPATHULENOL],Activity,Vero [1],Non-Toxic
CC(=O)CC[C@@H]1[C@H]2CCC(=O)[C@@H](C(C)C)[C@@H]12,Activity,Vero [1],Non-Toxic
C=C1C(=O)O[C@@H]2[C@H]3C(C)=CC(=O)C3=C(C)C[C@H](O)[C@@H]12,Activity,Vero [2],Toxic
same,Activity,[3],Active
C=C(C)[C@@H]1CC/C(C)=C\C[C@@H](O)C(=C)[C@@H](O)C1,Activity,Vero [4],Non-Toxic
same,Activity,[5],Active
CC(C)(O)[C@@H]1CC[C@@]2(C)CCC[C@@]3(CO)O[C@@]23[C@@H]1O,Activity,Vero [6],Non-Toxic
same,Activity,[5],Active
CC(C)(O)[C@@H]1C=C2C(CO)=CCC[C@@]2(C)CC1,Activity,Vero [2],Toxic
CC(C)(O)[C@@H]1CC[C@@]2(C)CCC[C@]3(CO3)[C@]2(O)[C@@H]1O,Activity,Vero [6],Non-Toxic
same,Activity,[5],Active
C=C(C)[C@H]1CCC(=C)[C@@]2(O)C[C@H](O)C(=C)[C@@H](C1)O2,Activity,Vero [2],Toxic
C=C(C)[C@@H]1CC[C@@]2(C)[C@H](O)C[C@@H](O)C(=C)[C@@H]2C1,Activity,Vero [4],Non-Toxic
same,Activity,[5],Active
C[C@@H]1CCC(=O)[C@@H]2CC[C@@H](C(C)(C)O)C[C@@]12C,Activity,Vero [4],Non-Toxic
same,Activity,[5],Active
C=C1CCC[C@]2(C)CC[C@@H](C(C)(C)O)[C@@H](O)[C@@]12O,Activity,Vero [4],Non-Toxic
same,Activity,[5],Active
CC(=O)O[C@@H]1C=C(C)[C@@]2(O)CC=C(C)[C@H]2[C@@H]2OC(=O)[C@H](C)[C@H]21,Activity,Vero [7],Toxic
C=C1CC[C@@H](O)[C@]2(C)C[C@@H]3[C@@H](C(C)C)[C@@H]3[C@@H]12,Activity,Vero [1],Non-Toxic
same,Activity,[8],Active
same,Activity,[9],Dose-dependent effect
same,Activity,[10],Active
same,Activity,[11],Active
C=C1/C=C/[C@H](C(C)C)CCC(=C)[C@H](O)CC1,Activity,Vero [1],Non-Toxic
same,Activity,[8],Active
same,Activity,[9],Dose-dependent effect
same,Activity,[10],Active
same,Activity,[11],Active
C=C1CCC[C@@]2(C)CC[C@@H](C(C)(C)O)[C@@H](O)[C@@]12O,Activity,[12],Dose-dependent effect
same,Activity,[13],Dose-dependent effect
same,Activity,Vero [4],Non-Toxic
same,Activity,[14],Active
same,Activity,[15],Active
same,Activity,[16],Dose-dependent effect
same,Activity,[17],Active
same,Activity,[9],Dose-dependent effect
same,Activity,[18],Active
same,Activity,[19],Dose-dependent effect
same,Activity,[20],Active
same,Activity,[21],Active
same,Activity,[22],Active
C=C(C)[C@@H]1CC[C@]2(C)C(=C(C)C(=O)C[C@H]2O)C1 [LIGUCYPERONOL],Activity,Vero [1],Non-Toxic
same,Activity,[5],Active
C=C1CC[C@@H](O)[C@]2(C)CC[C@@H](C(C)C)[C@H](O)[C@@H]12,Activity,Vero [4],Non-Toxic
same,Activity,[5],Active
CC(=O)O[C@H]1CC(C)=C2C(=O)C=C(C)[C@@H]2[C@H]2OC(=O)[C@@H](C)[C@@H]21,Activity,Vero [7],Toxic
